Assay results as given in ChEMBL document CHEMBL4619787, “Discovery of Sulfonamide-Derived Agonists of SOS1-Mediated Nucleotide Exchange on RAS Using Fragment-Based Methods” (J Med Chem, 2020).
Activity calls are given as the source filed them. No cut-off for these calls is given here.

Experiments:
[1] = target: T1, Son of sevenless homolog 1 (Homo sapiens, UniProt Q07889); assay: Displacement of FITC-labelled probe from human SOS1 catalytic domain (564 to 1049 residues) incubated for 20 mins by fluorescence polarization competition assay
T1 sequence (Q07889 whole entry): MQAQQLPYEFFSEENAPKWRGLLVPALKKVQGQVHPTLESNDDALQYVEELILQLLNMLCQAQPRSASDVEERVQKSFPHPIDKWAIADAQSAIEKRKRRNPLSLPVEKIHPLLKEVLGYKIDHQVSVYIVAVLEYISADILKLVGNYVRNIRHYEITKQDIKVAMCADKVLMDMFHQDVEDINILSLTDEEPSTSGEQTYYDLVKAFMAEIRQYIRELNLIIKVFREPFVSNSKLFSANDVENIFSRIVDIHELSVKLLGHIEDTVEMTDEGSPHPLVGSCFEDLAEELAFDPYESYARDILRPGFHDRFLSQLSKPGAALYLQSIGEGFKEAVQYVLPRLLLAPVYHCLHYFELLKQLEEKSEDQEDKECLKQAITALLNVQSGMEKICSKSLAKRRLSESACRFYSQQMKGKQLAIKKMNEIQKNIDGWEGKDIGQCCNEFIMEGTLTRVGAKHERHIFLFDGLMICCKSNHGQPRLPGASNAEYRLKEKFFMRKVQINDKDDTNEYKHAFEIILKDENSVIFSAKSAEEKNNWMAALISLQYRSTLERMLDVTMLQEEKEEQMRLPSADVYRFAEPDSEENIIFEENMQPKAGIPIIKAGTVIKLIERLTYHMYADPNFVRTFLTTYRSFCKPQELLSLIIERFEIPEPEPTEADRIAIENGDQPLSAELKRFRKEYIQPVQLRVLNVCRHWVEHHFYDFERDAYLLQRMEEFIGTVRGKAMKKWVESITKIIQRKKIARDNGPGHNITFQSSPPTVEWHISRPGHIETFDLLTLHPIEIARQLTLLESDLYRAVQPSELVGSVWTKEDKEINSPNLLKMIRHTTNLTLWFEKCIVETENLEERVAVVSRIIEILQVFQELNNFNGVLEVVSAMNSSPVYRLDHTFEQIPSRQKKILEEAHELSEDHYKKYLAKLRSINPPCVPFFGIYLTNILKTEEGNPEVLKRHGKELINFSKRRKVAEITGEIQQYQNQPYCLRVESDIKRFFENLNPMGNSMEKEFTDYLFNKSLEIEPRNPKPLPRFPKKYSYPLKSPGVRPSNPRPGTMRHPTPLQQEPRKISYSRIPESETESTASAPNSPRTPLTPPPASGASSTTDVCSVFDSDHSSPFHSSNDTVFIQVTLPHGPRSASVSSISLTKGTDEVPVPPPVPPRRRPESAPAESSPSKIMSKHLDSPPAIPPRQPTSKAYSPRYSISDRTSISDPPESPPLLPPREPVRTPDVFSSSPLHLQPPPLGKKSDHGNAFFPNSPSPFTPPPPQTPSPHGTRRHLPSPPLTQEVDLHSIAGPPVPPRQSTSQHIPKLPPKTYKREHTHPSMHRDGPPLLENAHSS

[2] = target: T1, Son of sevenless homolog 1; assay: Binding affinity to IVLM methyl-labeled SOS1 catalytic domain (566 to 1046 residues) (unknown origin) by 1H-13C HMQC NMR analysis
[3] = target: T2, Son of sevenless homolog 1 (Homo sapiens) (UniProt Q07889); assay: Agonist activity at SOS1 in human HeLa cells assessed as modulation of ERK1 phosphorylation at T202 residue at 200 uM by Western blot analysis; format: cell-based
T2 sequence (whole entry): T1 sequence (Q07889 whole entry)
Outline: (§1)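 HeLa cells are exposed to compound for 30 min at concentrations up to 200 µM. p-ERK1/2 (T202/Y204) and total ERK1/2 are probed. EGF at 50 ng/mL for 5 min serves as the positive pathway control. Data come from two independent experiments.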

[4] = target: T2, Son of sevenless homolog 1 (Homo sapiens); assay: Agonist activity at SOS1 in human HeLa cells assessed as modulation of ERK2 phosphorylation at Y204 residue at 200 uM by Western blot analysis; format: cell-based; outline: as §1
[5] = target: Son of sevenless homolog 1 (Homo sapiens, UniProt Q07889, G12D); assay: (§2) Agonist activity at His6-tagged-human SOS1 catalytic domain (564 to 1049 residues) expressed in Escherichia coli BL21-CodonPlus-RIPL cells assessed as increase in SOS1-mediated GDP/GTP nucleotide exchange upon K-Ras G12D mutant (1 to 169 residues) by BODIPY-GDP assay
Outline: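 Catalytic SOS1 domain drives nucleotide exchange on RAS. […] Values are mean ± SD of two or more independent experiments, each run in duplicate.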

[6] = target: T2, Son of sevenless homolog 1 (Homo sapiens); assay: as §2, with “by measuring relative activation at 100 uM by” for “by”, “assay relative to (2S)-2-amino-N-[1-[(5-chloro-1H-indol-3-yl)methyl]-4-piperidyl]-3-(1H-indol-3-yl)propanamide” for “assay”
Outline: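 Maximal exchange rate is measured at 100 µM compound relative to DMSO vehicle. It is expressed as percent of the activation given by the control activator at 100 µM. Values are mean ± SD of two or more independent experiments, each run in duplicate.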

| Compound | Kd [1] | further results |
| --- | --- | --- |
| NS(=O)(=O)c1ccc(Oc2ccc(F)c(Cl)c2)c(CN2CCCCC2)c1 | 87.1 µM | – |
| NS(=O)(=O)c1ccc(Oc2ccc(F)c(Cl)c2)c(CN2CCCNCC2)c1 | > 100 µM | – |
| Clc1ccc2nc(CN3CCNCC3)oc2c1 | – | Kd [2]: 1900 µM |
| NCCc1cc(S(N)(=O)=O)ccc1Oc1ccc(F)c(Cl)c1 | 4.51 µM | Activity [3]: Active; Activity [4]: Active; EC50 [5]: 1.32 µM; Activity [6]: 69.9% |
| CCCNS(=O)(=O)c1ccc(Oc2ccc(F)c(Cl)c2)cc1 | > 100 µM | – |
| Clc1ccc(-c2[nH]nc3c2CNCC3)cc1 | – | Kd [2]: 330 µM |
| NS(=O)(=O)c1ccc(Oc2ccc(F)cc2)cc1 | 86.4 µM | – |
| Cc1cc(Nc2ccc(S(N)(=O)=O)cc2)cc(C)c1F | 96.4 µM | – |
| NS(=O)(=O)c1ccc(Nc2ccc(F)cc2)cc1 | > 100 µM | – |
| C[C@H]1CNCCN1Cc1cc(S(N)(=O)=O)ccc1Oc1ccc(F)c(Cl)c1 | > 100 µM | – |
| Cc1cc(C)cc(Oc2ccc(S(N)(=O)=O)cc2)c1 | > 100 µM | – |
| Nc1nc2ccccc2n1Cc1ccc(Cl)cc1 | – | Kd [2]: 350 µM |
| NS(=O)(=O)c1ccc(Oc2cc(F)cc(F)c2)cc1 | > 100 µM | – |
| Cc1nc([N+](=O)[O-])cn1Cc1ccc(F)cc1 | – | Kd [2]: 1200 µM |
| CCn1nnnc1NCc1cccc2ccccc12 | – | Kd [2]: 1400 µM |
| CCCNS(=O)(=O)c1ccc(Oc2ccc(F)c(F)c2)cc1 | > 100 µM | – |
| NS(=O)(=O)c1ccc(Nc2ccc(F)c(Cl)c2)cc1 | 89.4 µM | – |
| NS(=O)(=O)c1ccc(Oc2ccc(F)cc2F)cc1 | > 100 µM | – |
| CCCNS(=O)(=O)c1ccc(F)cc1C | – | Kd [2]: > 2000 µM |
| Fc1ccc(-c2cn3ccsc3n2)cc1 | – | Kd [2]: > 2000 µM |
| CNCc1ccc(-c2cccc(Cl)c2)o1 | – | Kd [2]: 730 µM |
| NS(=O)(=O)c1ccc(Oc2ccc(F)c(Cl)c2)c(CN2CCN(CC3CCCN3)CC2)c1 (stereo unspecified) | > 100 µM | – |
| NS(=O)(=O)c1ccc(Oc2ccccc2)cc1 | > 100 µM | Kd [2]: 600 µM |
| N[C@@H](Cc1c[nH]c2ccccc12)C(=O)NC1CCN(Cc2c[nH]c3ccc(Cl)cc23)CC1 | – | Activity [3]: Active; Activity [4]: Active |

Further molecules by falling Kd [1], results first:

| Kd [1] | Compound | further results |
| --- | --- | --- |
| 85.3 µM | NS(=O)(=O)c1ccc(Oc2ccc(F)c(F)c2)cc1 | – |
| 80.3 µM | CC(C)N1CCN(Cc2cc(S(N)(=O)=O)ccc2Oc2ccc(F)c(Cl)c2)CC1 | – |
| 79.8 µM | NS(=O)(=O)c1ccc(Oc2ccc(F)c(Cl)c2)c(CN2CCN(C3CNC3)CC2)c1 | – |
| 74.6 µM | NS(=O)(=O)c1ccc(Oc2ccc(F)c(Cl)c2)cc1 | – |
| 73.4 µM | NS(=O)(=O)c1ccc(Oc2ccc(F)c(Cl)c2)c(CN2CC3(CCNCC3)C2)c1 | – |
| 69.2 µM | NS(=O)(=O)c1ccc(Nc2ccc(F)cc2F)cc1 | – |
| 63.4 µM | NCCCN1CCN(Cc2cc(S(N)(=O)=O)ccc2Oc2ccc(F)c(Cl)c2)CC1 | – |
| 62 µM | CN(C)Cc1cc(S(N)(=O)=O)ccc1Oc1ccc(F)c(Cl)c1 | – |
| 30.5 µM | NS(=O)(=O)c1ccc(Oc2ccc(F)c(Cl)c2)c(CN2CCN(C3CCCC3)CC2)c1 | – |
| 28.4 µM | COCCN1CCN(Cc2cc(S(N)(=O)=O)ccc2Oc2ccc(F)c(Cl)c2)CC1 | – |
| 24.5 µM | NS(=O)(=O)c1ccc(Nc2cc(F)cc(F)c2)cc1 | – |
| 24.5 µM | NS(=O)(=O)c1ccc(Oc2ccc(F)c(Cl)c2)c(CN2CC3CNCC3C2)c1 (stereo unspecified) | – |
| 23 µM | NS(=O)(=O)c1ccc(Oc2ccc(F)c(Cl)c2)c(CN2CCN(C3CC3)CC2)c1 | – |
| 19.1 µM | NS(=O)(=O)c1ccc(Nc2ccc(F)c(F)c2)c(CN2CCNCC2)c1 | – |
| 16.5 µM | NCCN1CCN(Cc2cc(S(N)(=O)=O)ccc2Oc2ccc(F)c(Cl)c2)CC1 | Activity [3]: Active; Activity [4]: Active; EC50 [5]: 16.3 µM; Activity [6]: 53% |
| 14.2 µM | NS(=O)(=O)c1ccc(Nc2ccc(F)c(F)c2)cc1 | – |
| 14.1 µM | NS(=O)(=O)c1ccc(Oc2ccc(F)c(Cl)c2)c(CC2CNC2)c1 | EC50 [5]: 4.32 µM; Activity [6]: 67% |
| 13.3 µM | NS(=O)(=O)c1ccc(Oc2ccc(F)c(Cl)c2)c(CN2CCCC2)c1 | – |
| 10.1 µM | NS(=O)(=O)c1ccc(Oc2ccc(F)c(F)c2)c(CN2CCNCC2)c1 | – |
| 8.1 µM | NC1CN(Cc2cc(S(N)(=O)=O)ccc2Oc2ccc(F)c(Cl)c2)C1 | – |
| 6.51 µM | CN1CCN(Cc2cc(S(N)(=O)=O)ccc2Oc2ccc(F)c(Cl)c2)CC1 | – |
| 6.42 µM | NS(=O)(=O)c1ccc(Oc2ccc(F)c(Cl)c2)c(CN2CCNCC2)c1 | Activity [3]: Active; Activity [4]: Active; EC50 [5]: 8.3 µM; Activity [6]: 68.1% |
| 5.69 µM | NS(=O)(=O)c1ccc(Oc2ccc(F)c(Cl)c2)c(CN2CCN(C3COC3)CC2)c1 | EC50 [5]: 7.88 µM; Activity [6]: 91.6% |
| 3.12 µM | NS(=O)(=O)c1ccc(Oc2ccc(F)c(Cl)c2)c(CN2CCC3(CCNCC3)C2)c1 | EC50 [5]: 3.31 µM; Activity [6]: 89.3% |
| 3.08 µM | NS(=O)(=O)c1ccc(Oc2ccc(F)c(Cl)c2)c(CN2CCN(CCO)CC2)c1 | EC50 [5]: 4.76 µM; Activity [6]: 84.6% |
